Ecoli rRNA inh – selective bacterial rRNA inhibition in E. coli | E. coli WT GFP vs humanized-ribosome RFP mutants, fluorescence, 24 h; active compounds read low; DMSO median 0, no signal -100 | GFP signal change (wild-type ribosome), % (test concentration not listed) | 350,000 compounds, 1.6% hits;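 active = significant combined selectivity score with lowered wild-type GFP, culture density cut under 30%, mutant RFP and density less affected; inactive = any of these conditions unmet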
Cneo AK release – causes C. neoformans cell lysis; adenylate kinase release luminescence, 4 h; normalised: neutral wells 0, clomiphene wells 100; lysis activity, % at 15 µM; 360,000 compounds, 0.2% hits;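 active = mean lysis activity across replicates of at least 80%, whatever share of replicates individually reach that level; inactive = mean lysis activity below 80%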
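Material – log-phase Cryptococcus neoformans yeast cells · Input – 5 × 10^6 yeast cells/mL · Medium – fresh YPD growth medium · Doses – single compound concentration per well · Timing – static 4 h at 37 °C with compound, 1 h detection · Detection – adenylate kinase release luminescence · Read-out – signal increase indicating cell lysis · Control set – Clomiphene as positive lysis control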
PfHsp90 set2 – reduces growth (ATP signal) of yeast expressing P. falciparum Hsp90; S. cerevisiae expressing PfHsp90, BacTiter-Glo ATP, 48 h; yeast lacking PDR1 and PDR3 efflux regulators; inhibition, % at 9.4 µM; 310,000 compounds, 0.32% hits; AID 504621;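 active = every replicate shows inhibition above about 80%, whatever the replicate mean, limit read from the data; inconclusive = mean inhibition reaches the set limit but some replicate falls short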;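 note: 0% = DMSO neutral controls and 100% = 20 µM radicicol positive controls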
MLL AF4-AF9 inh – inhibitors of human MLL-AF4/AF9 interaction; P42568; AlphaScreen, biotin-AF4 peptide binding to FLAG-AF9; inhibition, % at 10 µM; 350,000 compounds, 0.47% hits;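 active = every replicate reaching a set inhibition limit, whatever the replicate mean, cut at about 25% in these data; inconclusive = mean inhibition reaches that limit but some replicates miss it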;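 note: 0% = plate neutral control median and 100% = total signal loss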
Target sequence (P42568 whole entry, looked up): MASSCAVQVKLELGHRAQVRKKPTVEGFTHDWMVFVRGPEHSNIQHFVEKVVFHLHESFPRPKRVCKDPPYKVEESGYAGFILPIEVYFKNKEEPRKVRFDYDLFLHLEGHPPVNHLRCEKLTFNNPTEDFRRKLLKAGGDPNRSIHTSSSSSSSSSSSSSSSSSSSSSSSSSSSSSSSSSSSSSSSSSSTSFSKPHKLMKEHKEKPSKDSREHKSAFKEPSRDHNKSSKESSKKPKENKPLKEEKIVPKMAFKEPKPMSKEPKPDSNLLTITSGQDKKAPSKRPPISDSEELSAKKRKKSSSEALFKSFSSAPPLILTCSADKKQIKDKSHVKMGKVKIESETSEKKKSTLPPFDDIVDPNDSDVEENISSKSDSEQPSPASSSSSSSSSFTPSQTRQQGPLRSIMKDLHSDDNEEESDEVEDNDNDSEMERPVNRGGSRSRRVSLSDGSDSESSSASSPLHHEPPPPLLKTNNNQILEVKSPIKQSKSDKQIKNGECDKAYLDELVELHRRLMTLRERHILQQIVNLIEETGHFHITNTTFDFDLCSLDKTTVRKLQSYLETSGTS
S100A4 inh HTS – blocks human S100A4 binding to myosin IIA peptide; inhibition, % at 10.7 µM; P26447; AID 652163; 360,000 compounds, 0.14% hits; S100A4/TAMRA-MyoIIA peptide fluorescence polarization;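 active = mean inhibition of at least 70% across replicates, with every replicate also reaching that level; inconclusive = mean inhibition reaches 70% but some replicates fall short; inactive = mean inhibition below 70%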
Target sequence (P26447 whole entry, looked up): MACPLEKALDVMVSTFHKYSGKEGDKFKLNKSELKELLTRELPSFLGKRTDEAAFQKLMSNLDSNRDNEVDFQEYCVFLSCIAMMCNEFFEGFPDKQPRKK
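assay system = human S100A4 monomer with TAMRA-labelled myosin IIA peptide | also added = labelled myosin peptide probe, 5 nM | incubation = 5 min between mix addition and reading | control set = DMSO and TFP controls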
DENV2 CPE – protects cells from dengue virus 2 cytopathic effect; CPE inhibition, % at 9.99 µM; DENV2-infected cells, cytopathic effect rescue, plate reader; 350,000 compounds, 1.7% hits; AID 651640; in the data active = CPE inhibition above about 20%, passing the limit was not always enough; inconclusive = no clear call, values can overlap the other calls; tested in BHK-21 cells;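 note: 0% = median of neutral control wells and 100% = median of positive control wells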
Starred values were filed as active, the others as inactive; u = inconclusive; x = no result given. An excerpt weighted towards active compounds, which were near 3.2% of everything screened.

SMILES | Ecoli rRNA inh | Cneo AK release | PfHsp90 set2 | MLL AF4-AF9 inh | S100A4 inh HTS | DENV2 CPE
CSc1nc2ccc(NS(=O)(=O)c3ccc(Br)s3)cc2s1 | -44* | x | -9 | x | 50 | 10
O=C1c2cccc3cccc(c23)C(=O)N1c1ccccc1Cl | -32* | 0 | -27 | -10 | 1 | 9
O=C(C[C@H]1C=C[C@@H](NS(=O)(=O)c2ccc(F)cc2)[C@@H](CO)O1)NCc1ccccc1F | -1 | x | x | -9 | -12 | 3
Cc1noc(C)c1NC(=O)N[C@H]1C=C[C@H](CC(=O)N2CCN(C)CC2)O[C@@H]1CO | 3 | 10 | x | -1 | -3 | 8
C[C@H](NC(=O)C[C@H]1CC[C@H]2[C@@H](COC[C@@H](O)CN2C(=O)Nc2cc(Cl)cc(Cl)c2)O1)c1ccccc1 | -26 | -2 | x | 1 | 3 | 23*
C[C@@H]1CN([C@H](C)CO)C(=O)c2cccc(NC(=O)Nc3ccccc3)c2O[C@H]1CN(C)S(=O)(=O)c1ccc(F)cc1 | 3 | 52 | x | 2 | 8 | -24
CN(C)c1ccc(CC(=O)N2CCCC(c3cc(C(=O)Nc4ccc(F)c(Cl)c4)no3)C2)cc1 (configuration not stated) | -13 | 0 | x | 4 | -5 | 33*
O=C(Cc1cccc(NC(=O)C2CCCN(C(=O)CCc3ccccc3)C2)c1)Nc1cccc(C(=O)N2CCCCC2)c1 (configuration not stated) | -18* | 5 | 13 | -1 | -2 | 6
C[C@H]1CN([C@@H](C)CO)S(=O)(=O)c2ccc(C3=CCCC3)cc2O[C@@H]1CN(C)S(=O)(=O)c1ccc(F)cc1 | 1 | 1 | x | 2 | 7 | 69*
COc1ccccc1NC(=O)N[C@@H]1CC[C@H](CCn2cc(-c3ccccc3OC)nn2)O[C@H]1CO | 0 | 107* | x | 3 | -1 | u
COc1ccc(N2C(=O)CC(N3CCC(O)(c4ccc(Cl)cc4)CC3)C2=O)cc1 (configuration not stated) | x | -2 | -8 | x | x | x
COc1cc(Br)cc(/C=N/NC(=O)Cc2ccccc2)c1O | -13 | x | 6 | 79* | 8 | 4
CCC(=O)Nc1ccc2c(c1)C(=O)N(C)C[C@H](OC)[C@H](C)CN(C(=O)CC1CC1)[C@@H](C)CO2 | 0 | -2 | x | -1 | -11 | -3
CN(C)CC(=O)N1CC(=O)N2[C@@H](CO)[C@H](c3ccc(/C=C/c4ccccc4)cc3)[C@@H]2C1 | 6 | x | x | 16 | 24 | 4
CN1C(=O)c2cc(NC(=O)c3cnccn3)ccc2OC[C@H]2O[C@@H](CC(=O)NCC3CCCCC3)CC[C@H]21 | -1 | 4 | x | 1 | -1 | 10
COc1ccccc1/C=C1/C(=O)N(c2cc(C)cc(C)c2)C(c2cccc([N+](=O)[O-])c2)S1(=O)=O (configuration not stated) | x | 4 | -37 | x | x | x
Cc1ccnc(SCc2cn3c(C)cccc3n2)n1 | -10 | x | -17 | -3 | 2 | -2
C[C@H]1CN([C@@H](C)CO)C(=O)c2cccc(NS(=O)(=O)c3ccccc3)c2O[C@@H]1CN(C)C(=O)Nc1ccc2c(c1)OCO2 | 1 | 1 | x | -1 | -10 | -6
COc1ccc(C#Cc2ccc([C@@H]3[C@H]4CN(C(=O)Nc5cccc(F)c5)CCCCN4[C@H]3CO)cc2)cc1 | 4 | -1 | x | x | x | -23
O=C(C[C@@H]1CC[C@H](NC(=O)CC2CC2)[C@H](CO)O1)NCc1ccc(-c2ccccc2)cc1 | -4 | 3 | x | 0 | 6 | -2
C/C=C/c1ccc([C@H]2[C@@H](CO)N3CCCCN(C)C[C@H]23)cc1 | 5 | 1 | x | 2 | 2 | 54*
CC(=O)N1CC2(C1)[C@@H](c1ccc(-c3ccc(C#N)cc3)cc1)[C@@H](CO)N2C(=O)C1CC1 | -2 | x | x | 0 | 4 | 0
CCNC(=O)[C@@H]1[C@@H](CO)[C@@H]2Cn3c(ccc(C4=CCCCC4)c3=O)[C@@H]2N1C(=O)CC1CC1 | 2 | 55 | x | -1 | -3 | x
Cc1noc(C)c1NC(=O)Nc1cccc2c1O[C@H](CN(C)Cc1ccc(C(F)(F)F)cc1)[C@H](C)CN([C@@H](C)CO)C2=O | 0 | -9 | x | 0 | -5 | 21*
CCCC(=O)NC(c1cccs1)c1cc([N+](=O)[O-])c2cccnc2c1O (configuration not stated) | 13 | -4 | 67 | 11 | 1 | -1
SMILES | Ecoli rRNA inh | Cneo AK release | PfHsp90 set2 | MLL AF4-AF9 inh | S100A4 inh HTS | DENV2 CPE
C[C@H](CO)N1C[C@H](C)[C@@H](CN(C)Cc2cccc(F)c2)Oc2ncc(C#C[C@@H](C)O)cc2C1=O | 9 | 16 | x | -2 | 141* | -2
CNC[C@H]1Oc2ccc(N)cc2CC(=O)N(C)C[C@H]1C | 0 | x | x | x | x | x
Cc1cc(C(=O)Nc2ccc(Cl)cc2)c(C)n1-c1ccccc1 | -40* | -19 | x | -2 | -6 | -5
COCC(=O)N1CC2(C1)[C@H](c1ccccc1)[C@H](CO)N2C(=O)c1cccnc1 | 3 | x | x | x | 4 | -4
CCNC(=O)Nc1ccc2c(c1)C(=O)N(C)[C@@H]1CC[C@H](CC(=O)Nc3ccccc3)O[C@@H]1CO2 | 0 | -2 | x | 1 | 9 | -1
COc1ccc2cc(CO)c(Cl)nc2c1 | -2 | 0 | -14 | -2 | -3 | -1
C=CCn1cccc(C(=O)Nc2ccc(C)c(C)c2)c1=O | -30* | -2 | 3 | -1 | -5 | 2
CN(C)CCCNc1ccc(-c2cc(Nc3cccc(Cl)c3)ncn2)cn1 | -20* | 2 | -10 | 12 | -1 | 0
COc1ccc(C(=O)O)cc1S(=O)(=O)N(CCc1ccccc1)Cc1ccccc1 | -36* | 0 | -5 | 1 | -8 | 1
CCOC(=O)N1CCN(Cc2cc(Cl)c3cccnc3c2O)CC1 | -51 | x | x | 70* | -2 | 3
OC(COc1ccccc1)Cn1c2ccccc2c2ccccc21 (configuration not stated) | x | 3 | 24 | x | x | x
Nc1cccc(Oc2ccc([N+](=O)[O-])cc2)c1 | 2 | x | 0 | 2 | 0 | 2
COc1ccc(NC(=O)N2C[C@@H]3N[C@H](C2)[C@@H]3c2ccc(-c3ccc(OC)cc3)cc2)cc1 | -17 | x | x | 3 | 6 | 8
COc1ccc(CN(C)C[C@H]2Oc3ccc(NC(=O)Nc4ccc5c(c4)OCO5)cc3C(=O)N([C@@H](C)CO)C[C@@H]2C)cc1 | 3 | 3 | x | 11 | 9 | 5

Screening data: PubChem BioAssay, Broad Institute
